Active and inactive are the calls of the source.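 How the source made its calls: active means reporter absorbance over solvent-only wells above 1.25 at every tested dose; inactive means the rest.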
Test system: HEK293 CYP11A1 promoter CAT reporter, ELISA absorbance
Assay: CYP11A1 reporter increase in DAX-1/SF-1 cells – cell-based, absorbance, CAT reporter, HEK293, counter-screen for DAX1 inhibitor project, late-stage follow-up (AID 624313)
Conditions: at 100 µM (top of the series)
Method in brief: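 Material: HEK293 cells carrying DAX-1, SF-1 and CYP11A1-promoter CAT reporter plasmids | Dosing: Three doses, 1:2 steps from 100 µM | Signal: CAT EIA absorbance | Evaluation: CAT signal relative to DMSO-treated wells | Controls: pSG5 empty-vector positive control, DMSO reference | Replication: Each dose tested in triplicate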

SMILES | relative activity ratio
Cn1c(=O)n(C)c2cc(C(=O)Nc3ccc4c(c3)OCCO4)ccc21 | 0.27 (inactive)
Cn1c(=O)n(C)c2cc(C(=O)Nc3ccc4c(c3)OCO4)ccc21 | 0.52 (inactive)
